Measured values published in ChEMBL document CHEMBL1649152, “Pharmacokinetics of hydroxychloroquine and its clinical implications in chemoprophylaxis against malaria caused by Plasmodium vivax” (Antimicrob Agents Chemother, 2009).
Calls of active or inactive are those of the source. No cut-off for these calls is given here.

Experiments:
Homo sapiens [1] = test: Terminal half life in healthy human assessed as desethylchloroquine level at 400 mg, po administered as single dose; type: ADME, organism-based; details: in vivo
How it was run: (§1)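 Six healthy subjects (study Ia), fasted from 10 h before to 4 h after the oral dose; serial plasma sampled up to 314 h. Plasma extracted with diethyl ether, then reversed-phase HPLC on a C18 column with fluorescence detection (ex 320/em 370 nm). Noncompartmental analysis: Cmax and Tmax observed; terminal t1/2 = ln2/λz; AUC by linear-log trapezoidal, AUCinf extrapolated.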

[2] = Cmax in healthy human plasma at 400 mg, po administered as single dose; type: ADME, organism-based; design: dose 400 mg, route oral; how it was run: as §1
[3] = Apparent peripheral distribution volume in healthy human at 400 mg, po administered as single dose; type: ADME, organism-based; details: in vivo, read-out: Vz/F
Homo sapiens [4] = test: Terminal half life in healthy human assessed as bisdesethylchloroquine level at 400 mg, po administered as single dose; type: ADME, organism-based; details: in vivo; how it was run: as §1
Plasmodium vivax = test: Antimalarial activity against Plasmodium vivax infected in patient assessed as prophylaxis at 400 mg, po once a week
Homo sapiens [5] = test: Tmax in healthy human assessed as bisdesethylchloroquine level at 400 mg, po administered as single dose; type: ADME, organism-based; details: in vivo; how it was run: as §1
Homo sapiens [6] = test: AUC (infinity) in healthy human assessed as desethylchloroquine level at 400 mg, po administered as single dose; type: ADME, organism-based, Plasma; design: dose 400 mg, route oral, time infinity; details: in vivo; how it was run: as §1
Homo sapiens [7] = test: Cmax in healthy human plasma assessed as desethylchloroquine level at 400 mg, po administered as single dose; type: ADME, organism-based; design: dose 400 mg, route oral; details: in vivo; how it was run: as §1
[8] = AUC (last) in healthy human at 400 mg, po administered as single dose; type: ADME, organism-based; design: dose 400 mg, time 0 - last, route oral; details: plasma; how it was run: as §1
Homo sapiens [9] = test: Cmax in healthy human plasma assessed as bisdesethylchloroquine level at 400 mg, po administered as single dose; type: ADME, organism-based; design: dose 400 mg, route oral; details: in vivo; how it was run: as §1
Homo sapiens [10] = test: AUC (last) in healthy human assessed as desethylchloroquine level at 400 mg, po administered as single dose; type: ADME, organism-based, Plasma; design: dose 400 mg, time 0 - last, route oral; details: in vivo; how it was run: as §1
Homo sapiens [11] = test: AUC (last) in healthy human assessed as bisdesethylchloroquine level at 400 mg, po administered as single dose; type: ADME, organism-based, Plasma; design: dose 400 mg, route oral, time 0 - last; details: in vivo; how it was run: as §1
Homo sapiens [12] = test: Ratio of AUC for desethylchloroquine level to AUC for compound in healthy human at 400 mg, po administered as single dose; type: ADME, organism-based; details: in vivo
How it was run: (§2)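 Six healthy volunteers in study Ia, fasted from 10 h before to 4 h after dosing, sampled serially up to 314 h. Plasma was stored at –70°C, ether-extracted from ammonia-alkalinised plasma with an internal standard, and assayed by C18 RP-HPLC with fluorescence (ex 320/em 370 nm). Calibration was 10–2,000 ng/ml for parent and 5–200 ng/ml for DCQ/BDCQ. Metabolite and parent AUCs came from noncompartmental linear-log trapezoidal analysis with λz extrapolation to infinity.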

[13] = AUC (infinity) in healthy human at 400 mg, po administered as single dose; type: ADME, organism-based; design: dose 400 mg, time infinity, route oral; details: plasma; how it was run: as §1
Homo sapiens [14] = test: Ratio of AUC for bisdesethylchloroquine level to AUC for compound in healthy human at 400 mg, po administered as single dose; type: ADME, organism-based; details: in vivo; how it was run: as §2
[15] = Terminal half life in healthy human at 400 mg, po administered as single dose; type: ADME, organism-based; details: in vivo, read-out: beta t1/2 (converted); how it was run: as §1
[16] = Tmax in healthy human at 400 mg, po administered as single dose; type: ADME, organism-based; details: in vivo; how it was run: as §1
Homo sapiens [17] = test: AUC (infinity) in healthy human assessed as bisdesethylchloroquine level at 400 mg, po administered as single dose; type: ADME, organism-based, Plasma; design: dose 400 mg, time infinity, route oral; details: in vivo; how it was run: as §1
[18] = Apparent oral clearance in healthy human at 400 mg, po administered as single dose; type: ADME, organism-based; details: in vivo
Homo sapiens [19] = test: Tmax in healthy human assessed as desethylchloroquine level at 400 mg, po administered as single dose; type: ADME, organism-based; details: in vivo; how it was run: as §1

beta t1/2 (Homo sapiens [1]): 549.9 h
Cmax [2]: 1220 nM
Vd/F [3]: 2850 L
beta t1/2 (Homo sapiens [4]): 241 h
Tmax (Homo sapiens [5]): 72.8 h
AUC (Homo sapiens [6]): 37.7 µM·h
Cmax (Homo sapiens [7]): 60 nM
AUC(0-t) [8]: 75.4 µM·h
Cmax (Homo sapiens [9]): 360 nM
AUC (Homo sapiens [10]): 12.2 µM·h
AUC (Homo sapiens [11]): 34 µM·h
Ratio (Homo sapiens [12]): 0.39
AUC(0-inf) [13]: 102 µM·h
Ratio (Homo sapiens [14]): 0.63
half-life [15]: 172 h
Tmax [16]: 2.4 h
AUC (Homo sapiens [17]): 53.6 µM·h
CL/F [18]: 200 mL/min
Tmax (Homo sapiens [19]): 6.1 h
SMILES: CCN(CCO)CCCC(C)Nc1ccnc2cc(Cl)ccc12 (stereo not given) [HYDROXYCHLOROQUINE]
Activity (Plasmodium vivax): inactive
